PG9 Ab binder = binders of HIV-1 gp120 antibody PG9, primary screen, biochemical, TR-FRET. inhibition, % at 6.7 µM. HIV-1 gp120 / PG9 antibody interaction. 360,000 compounds, 0.43% hits. TR-FRET gp120-PG9 antibody binding; in the data active = inhibition above about 8.5%
NR2E3 ag-1 = inhibitors of NR2E3-RetCOR corepressor binding, primary screen, NR2E3 agonist project, biochemical, TR-FRET, GST-NR2E3, biotin-RetCOR | Photoreceptor-specific nuclear receptor (Homo sapiens), Q9Y5X4 | 1536-well | inhibition of corepressor binding, % at 4.78 µM | 320,000 compounds, 0.12% hits | AID 2300, 2010;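 active = percent inhibition above the cutoff of mean plus 3 SD of all tested compounds, set per screening campaign, cut at about 20% in these data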;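 also: 0% = DMSO wells and 100% = biotin wells as full block of FRET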
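Material: NR2E3–RetCOR corepressor complex / Amount: 1.35 nM GST-NR2E3 / Medium: Tris pH 7.5 / Compound: single nominal compound dose of 4.8 µM / Incubation: 5 h at 4 °C / Technique: TR-FRET, Eu(K)-anti-GST donor, streptavidin-D2 acceptor, ex 340, em 617/671 nm / Read-out basis: percent loss of FRET ratio relative to control wells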
Rev-erbA mod = modulators of Rev-erb alpha DNA binding, primary screen, biochemical, FITC-DNA, fluorescence polarization, uHTS. Nuclear receptor subfamily 1 group D member 1 (Homo sapiens), P20393. Rev-erbα–FITC-DNA binding, 90 min. activity, % at 10 µM. 370,000 compounds, 0.79% hits. AID 1259318, 2017;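 active = activity above about 14%, limit read from the data; passing the limit was not always enough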;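 also: 0% = DMSO wells with 35 nM protein and 100% = DMSO wells with 750 nM protein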
Target sequence (P20393 whole entry, looked up): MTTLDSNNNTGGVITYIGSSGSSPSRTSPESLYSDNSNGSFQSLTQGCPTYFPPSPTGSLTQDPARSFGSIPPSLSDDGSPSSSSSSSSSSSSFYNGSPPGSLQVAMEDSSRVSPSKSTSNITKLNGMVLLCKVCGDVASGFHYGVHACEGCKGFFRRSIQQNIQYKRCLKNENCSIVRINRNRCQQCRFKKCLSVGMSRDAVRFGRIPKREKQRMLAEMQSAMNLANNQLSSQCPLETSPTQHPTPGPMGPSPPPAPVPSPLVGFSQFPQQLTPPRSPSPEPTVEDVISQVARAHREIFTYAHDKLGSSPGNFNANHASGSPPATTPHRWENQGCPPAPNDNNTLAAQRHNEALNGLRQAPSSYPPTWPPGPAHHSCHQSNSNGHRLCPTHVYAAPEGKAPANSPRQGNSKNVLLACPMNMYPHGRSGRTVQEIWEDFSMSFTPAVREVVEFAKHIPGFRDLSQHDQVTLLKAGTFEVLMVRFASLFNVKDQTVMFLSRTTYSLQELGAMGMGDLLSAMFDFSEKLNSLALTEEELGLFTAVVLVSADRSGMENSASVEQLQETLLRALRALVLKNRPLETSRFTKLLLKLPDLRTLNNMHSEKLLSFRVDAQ
NR2E3 ag-2 = NR2E3 agonists in two-hybrid cells, primary screen, cell-based, luminescence, CHO-S, Gal4-NCOR/VP16-NR2E3; inhibition of corepressor binding, % at 3.98 µM; 360,000 compounds, 0.35% hits; luciferase; Photoreceptor-specific nuclear receptor (Homo sapiens), Q9Y5X4; AID 602229, 2012;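 active = inhibition above the mean of all tested compounds plus 3 SD, cut at about 70% in these data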;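 also: 0% = DMSO with NR2E3 transfected cells and 100% = cells lacking NR2E3 construct; higher means lower luciferase signal from less NR2E3 corepressor binding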
PG9 binder conf = binders of anti-gp120 antibody PG9, confirmation, biochemical, TR-FRET. shares compounds with PG9 Ab binder. 1,500 compounds, 90% hits. AID 651571, 2012. inhibition, % at 6.7 µM. TR-FRET PG9 antibody binding; in the data active = inhibition above about 9%
PGV04 counter = binders of control antibody PGV04, counter-screen for PG9 antibody binder project, biochemical, TR-FRET, distinct HIV envelope site. TR-FRET PGV04 antibody-gp120 binding. inhibition, % at 6.7 µM. 1,500 compounds, 95% hits. shares compounds with PG9 Ab binder. AID 651604, 2012; in the data active = inhibition above about 9.5%
PG9 bind DR = small-molecule binders of antibody PG9, dose response, biochemical, TR-FRET, HIV-1 gp120 antibody; shares compounds with PG9 Ab binder; TR-FRET PG9 antibody-gp120 binding inhibition; IC50, µM; 95 tested, under 10 active; in the data active = IC50 below about 10 µM
PGV04 DR counter = binders of control antibody PGV04, dose response, counter-screen for PG9 antibody binder project, biochemical, TR-FRET, distinct HIV envelope site | 95 compounds, 20% hits | TR-FRET binding to control antibody PGV04 | IC50, µM | shares compounds with PG9 Ab binder
PG126 binding DR = binders of control antibody PG126, dose response, counter-screen for PG9 antibody binder project, biochemical, TR-FRET, distinct HIV envelope site | 95 compounds, 20% hits | IC50, µM | shares compounds with PG9 Ab binder | TR-FRET binding to antibody PG126, counterscreen
Rev-erbA confirm = modulators of Rev-erb alpha DNA binding, confirmation, biochemical, FITC-DNA, fluorescence polarization, single point. shares compounds with Rev-erbA mod. 90 min. activation, % at 25 µM. 3,000 compounds, 61% hits;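 active = activation at or above a set limit, or at least 3 SD above the negative control mean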;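 also: 0% = 35 nM protein with DMSO and 100% = 750 nM protein high control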
RORg DNA counter = modulation of RORgamma DNA binding, dose response, counter-screen for Rev-erb alpha modulator project, biochemical, fluorescence polarization, FITC-DNA. shares compounds with Rev-erbA mod. purified RORgamma protein-FITC-DNA binding. IC50, µM. 910 compounds, 8% hits. AID 1259320, 2017;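 active = Compounds whose fitted half-maximal concentration for disrupting protein-DNA binding is below 10 micromolar; the record names Rev-erb in its text, so the target is in doubt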
* marks the source's active call; other numbers are inactive results; i = inactive; x = not tested or not shown. An excerpt weighted towards active compounds, which were near 1.4% of everything screened. Rule as the data show it, unless noted: active = IC50 below about 9 µM; inactive = the rest.

SMILES	PG9 Ab binder	NR2E3 ag-1	Rev-erbA mod	NR2E3 ag-2	PG9 binder conf	PGV04 counter	Rev-erbA confirm	others
O=C1COc2ccc(C(=O)COC(=O)CCSc3ccc(Cl)cc3)cc2N1	13*	3	17	-16	30*	44*	x
CCCN1C(=O)/C(=C/c2ccc(N3CCOCC3)cc2)NC1=S	-5	-3	14	4	x	x	x
O=C(CSc1nnc(-c2cccs2)n1-c1ccccc1)Nc1ccccc1	54*	-97	112*	-2	x	x	92*
CCc1ccccc1NC(=O)COc1ccc2oc(-c3ccc(OC)cc3)cc(=O)c2c1	18*	0	27*	0	78*	48*	0	PG9 bind DR=>67;PGV04 DR counter=3.7*;PG126 binding DR=3.6*
O=C(CSc1nnc(-c2cccs2)o1)c1ccc2c(c1)OCO2	x	x	115*	x	x	x	134*	RORg DNA counter=>40
COc1ccc(-c2ccc3c(c2)c(Sc2ccccc2)c(-c2cc(OC)cc(OC)c2)n3C)cc1	17*	x	40*	1	44*	60*	60*	RORg DNA counter=>40
Cc1noc(C)c1S(=O)(=O)N1CCN(c2ccc(Cl)cc2)CC1	0	1	3	-11	x	x	x
COc1ccc(NC(=O)COC(=O)CN2C(=O)C3CCCCC3C2=O)cc1OC (centres undefined)	1	-1	7	-3	x	x	x
Cc1ccc2oc(=O)c3cnn(CC(=O)N4CCCc5ccccc54)c3c2c1	15*	3	51*	24	35*	51*	44*
COc1ccc(C(c2nnnn2C(C)(C)C)N2CCN(C(=O)c3ccco3)CC2)cc1 (centres undefined)	0	3	3	-10	x	x	x
O=C(CCCCCn1c(=S)[nH]c2ccc(N3CCOCC3)cc2c1=O)NCc1ccc2c(c1)OCO2	21*	-17	22*	-45	17*	24*	-25
Cc1ccc(-n2c(=O)[nH]cc(C(=O)Nc3ccc4c(c3)OCCO4)c2=O)cc1	-3	3	-2	10	x	x	x
Cc1cc(C)c2cc(C#N)c(NCCNC(=O)c3ccccc3)nc2c1	29*	x	18*	x	25*	32*	15*
COc1cc(CNc2ncnc3c2ncn3[C@H]2CN(Cc3cc(OC)c(OC)c(OC)c3)C[C@@H](CO)O2)cc(OC)c1OC	1	x	-7	-15	x	x	x
CCN(C(=O)COC(=O)c1cc(-c2ccccc2)nc2ccc(Br)cc12)C1CCS(=O)(=O)C1 (centres undefined)	12*	12	42*	9	23*	32*	43*
Cc1ccc(NC(=O)Nc2nc3ccc(S(C)(=O)=O)cc3s2)cc1	34*	x	19*	9	31*	42*	8
COc1ccc(CSc2nc(CSC)cc(N3CCOCC3)n2)cc1	-1	-1	2	8	x	x	x
COc1ccc(NC(=O)C(=O)N2N=C3CCCCC3C2(O)C(F)(F)F)cc1 (centres undefined)	0	1	-4	-12	x	x	x
NC(=O)c1nsc(C(=O)N(c2ccccc2)C(C(=O)NCc2ccc(F)cc2)c2ccc(O)cc2)c1N (centres undefined)	9.9*	6	20*	12	4	9.8*	12
Cc1ccc(C(=O)Nc2ccc3c(c2)OCO3)cc1Cl	21*	-1	24*	-57	18*	22*	7
Cc1ccc(-c2noc(CSc3nnc(Cc4ccccc4)n3-c3ccc(Cl)cc3)n2)cc1	-2	1	2	-1	x	x	x
CC(=O)c1cnc2cc(-c3cccc(Br)c3)nn2c1C	-1	2	24*	-59	x	x	6
CCOC(=O)c1cc(C(=O)OCC)c2cc(Br)ccc2n1	11*	15	40*	1	12*	17*	38*	RORg DNA counter=>40
CCn1c(=S)[nH]c2c(c1=O)C(C)(C)Cc1ccccc1-2	24*	x	-4	0	14*	12*	x	PG9 bind DR=>67;PGV04 DR counter=i;PG126 binding DR=i
Cc1cc2c(cc(C(=O)OC(C)C(=O)NCc3ccc(F)cc3)n2C)o1 (centres undefined)	1	x	6	4	x	x	x
SMILES	PG9 Ab binder	NR2E3 ag-1	Rev-erbA mod	NR2E3 ag-2	PG9 binder conf	PGV04 counter	Rev-erbA confirm	others
O=C(NCCOc1ccccc1Cl)c1cc(F)c(F)cc1Cl	x	-3	3	-155	x	x	x
Cc1cc(C)c(C#N)c(SCC(=O)Nc2cccc(S(=O)(=O)N3CCCC3)c2)n1	37*	x	21*	19	41*	65*	11*
Cc1nc(SCC(=O)Nc2ccc(F)cc2)c(C#N)c(C)c1CC(=O)c1ccc(Br)cc1	8.7*	1	70*	-11	26*	35*	16
Cc1cc2c(s1)c1cnn(CC(=O)NCCc3ccccc3)c(=O)c1n2C	37*	-125	307*	x	49*	50*	352*
CCc1c(C(=O)NNC(=S)NCC(C)C)csc1C	x	3	3	-29	x	x	x
CCCCNC(=S)N/N=C/c1ccc(C)s1	-1	-3	-3	-54	x	x	x
CCOC(=O)c1ccc(N2C(=O)CC(N(Cc3ccc4c(c3)OCO4)C(=O)Nc3ccccc3)C2=O)cc1 (centres undefined)	-1	-1	3	-37	x	x	x
